Source: PubChem
RGS4 pot: RGS4 potentiation or activation; HEK293 M3R/inducible RGS4, carbachol calcium flux Fluo4; active compounds read low; B-score at 10 µM; 310,000 compounds, 0.92% hits; AID 463111;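 active means B-score of the integrated calcium signal more than 4 SD below the library mean, with starting fluorescence not abnormally high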;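 further: negative B-score means reduced calcium response which marks RGS4 activation or potentiation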
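System – HEK293 FlpIn-TREx cells, stable M3R, doxycycline-inducible RGS4 · Reagent – ECmax carbachol challenge · Times – compound preincubation 20 min at room temperature before agonist · Technique – Fluo4 fluorescence kinetic imaging of calcium · Measure – B score of integrated Fluo4 ratio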
MrgX1 agonist: human MrgX1 receptor agonism, primary screen. Q96LB2. AID 588627. B-score at 10 µM. MrgX1-HEK293 cells, Fluo-4 calcium fluorescence, agonist mode; active compounds read high. 310,000 compounds, 0.44% hits;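 active means calcium response B-score plate-corrected fluorescence ratio at least 3 library SD, with starting fluorescence B-score inside 5 SD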
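Test system: HEK293 cells stably expressing human MrgX1 receptor; amount: 15,000 cells per well; doses: compound delivered in addition one of three; times: overnight plating before 1 h dye loading; detection: Fluo-4 NW calcium-flux fluorescence, kinetic read; read-out basis: B-scored fluorescence response ratio; controls: positive and negative controls per plate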
Lipid droplet: hepatic lipid droplet formation modulation; AID 1656; inhibition, % at 6.5 µM; 240,000 compounds, 0.4% hits; AML12 mouse hepatocytes, oleate lipid droplets, BODIPY imaging;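 active means lipid droplet intensity inhibited by at least 50%, with more than 500 cells counted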
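Assay system: AML12 mouse liver cells | Compound dosing: One dose, 6.5 µM compound | Read-out basis: Droplet intensity reduction, % inhibition | Measured by: Fluorescence imaging, 20x objective, two fields per well | Schedule: Overnight treatment with compound plus oleate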
MrgX1 antagonist: blocks BAM8-22 activation of human MrgX1 receptor | B-score at 10 µM | MRGX1-HEK293 calcium flux, Fluo-4, BAM8-22 antagonism; active compounds read low | Q96LB2 | 310,000 compounds, 1.3% hits;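 active means calcium-response B-score plate-corrected more than 3 library SD below zero, starting fluorescence within 5 deviations, no agonist response on first addition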;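 further: peak minus trough fluorescence over baseline after final BAM8-22 challenge near maximal dose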
RGS4 inh: human RGS4 inhibition; 310,000 compounds, 0.45% hits; P49798; B-score at 10 µM; AID 463165; HEK293 M3R/RGS4 inducible, Fluo-4 calcium flux; active compounds read high; triggered by carbachol at its EC20;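 active means B-score, a plate-corrected calcium signal, over three deviations above library mean, with baseline fluorescence within five deviations of library mean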;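 further: RGS4 expression induced by doxycycline in cells with stable M3 receptor; B-score is computed from the integrated fluorescence ratio over baseline after carbachol; higher B-score means a larger calcium signal and so more RGS4 inhibition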
Target sequence (P49798 whole entry, looked up): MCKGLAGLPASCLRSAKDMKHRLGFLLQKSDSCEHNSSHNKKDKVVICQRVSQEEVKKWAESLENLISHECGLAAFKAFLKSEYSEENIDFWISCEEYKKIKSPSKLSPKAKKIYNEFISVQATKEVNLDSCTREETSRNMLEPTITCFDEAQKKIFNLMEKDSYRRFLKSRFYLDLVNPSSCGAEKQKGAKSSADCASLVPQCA
MrgX1 allo act: human MrgX1 positive allosteric modulation, primary screen. Q96LB2. MrgX1-HEK293, Fluo-4 calcium flux, FDSS; active compounds read high. B-score at 10 µM. 310,000 compounds, 0.63% hits. AID 588675;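 active means plate-corrected calcium response at least 3 library SD above typical, normal starting fluorescence, not activating the receptor alone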;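 further: compound read alongside a low EC10 to EC30 dose of BAM8-22 agonist; peak minus trough fluorescence over baseline measured at the second addition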
Starred values were filed as active, the others as inactive. Only some compounds are listed: those with a hit (about 3.8% of all), similar ones and a draw of the others.

Results for COC(=O)C1=C(C)NC(C)=C(C(=O)OC)C1c1ccccc1[N+](=O)[O-] ?
RGS4 pot: -8.5*; MrgX1 agonist: inactive; Lipid droplet: -19.1; MrgX1 antagonist: inactive; RGS4 inh: inactive; MrgX1 allo act: inactive

How did O=C(Cc1cccs1)Nc1ccc(-c2nnc(-c3ccccc3)o2)cc1 do in these assays?
RGS4 pot: inactive; MrgX1 agonist: inactive; MrgX1 antagonist: inactive; RGS4 inh: inactive; MrgX1 allo act: inactive

Results for CC1CCC(C(C)C)C(OC(=O)Cn2c(-c3ccc(F)cc3)[n+](C)c3ccccc32)C1 (configuration not stated) ?
MrgX1 agonist: inactive; Lipid droplet: -30.0; MrgX1 antagonist: -5.79*; MrgX1 allo act: inactive

What do the screens show for `Cc1ccc(S(=O)(=O)N2CCOCC2)cc1NC(=O)Cn1nc(C)c([N+](=O)[O-])c1C`?
RGS4 pot: inactive; MrgX1 agonist: inactive; MrgX1 antagonist: -5*; RGS4 inh: inactive; MrgX1 allo act: inactive

What do the screens show for `O=C(O)CCCCCN1C(=O)C2CCCCC2C1=O` (configuration not stated)?
RGS4 pot: inactive; MrgX1 agonist: inactive; Lipid droplet: 9.0; MrgX1 antagonist: inactive; RGS4 inh: inactive; MrgX1 allo act: inactive

How did O=C(NC1CC1)C1CCN(C2CCN(C(=O)CC3=CCCCC3)CC2)CC1 do in these assays?
RGS4 pot: inactive; MrgX1 agonist: inactive; Lipid droplet: 2.1; MrgX1 antagonist: inactive; RGS4 inh: inactive; MrgX1 allo act: inactive

Results for COc1cc(CN2CCc3ccc(NC(=O)CCc4ccccc4OC)cc3C2)ccc1O ?
RGS4 pot: inactive; MrgX1 agonist: inactive; Lipid droplet: -7.3; MrgX1 antagonist: inactive; RGS4 inh: inactive; MrgX1 allo act: inactive

How did COc1ccc(/C=N/NC(=O)c2ccc3ccccc3c2)cc1OS(=O)(=O)c1ccc(NC(C)=O)cc1 do in these assays?
RGS4 pot: -9.32*; MrgX1 agonist: inactive; MrgX1 antagonist: inactive; RGS4 inh: inactive; MrgX1 allo act: inactive

What do the screens show for `O=C(c1ccc2c(c1)OCO2)[C@@H]1[C@@H]2C(=O)N(C3CCCCC3)C(=O)[C@@H]2C2c3ccccc3C=CN21` (some centres not stated)?
RGS4 pot: inactive; RGS4 inh: inactive

What do the screens show for `Cc1ccc(NC(=O)C2CCCN2S(=O)(=O)c2ccc3c(c2)n(C)c(=O)c(=O)n3C)cc1C` (configuration not stated)?
RGS4 pot: -6.99*; MrgX1 agonist: inactive; Lipid droplet: -0.5; MrgX1 antagonist: inactive; RGS4 inh: inactive; MrgX1 allo act: inactive

How did CC(C)OC(=O)c1cc(NC(=S)Nc2ccc([N+](=O)[O-])cc2)cc(C(=O)OC(C)C)c1 do in these assays?
RGS4 pot: inactive; MrgX1 agonist: inactive; Lipid droplet: -5.9; MrgX1 antagonist: -6.65*; RGS4 inh: inactive; MrgX1 allo act: inactive

How did Cn1cccc1-c1cc(C(=O)N/N=C/C=C/c2ccccc2)[nH]n1 do in these assays?
RGS4 pot: inactive; MrgX1 agonist: inactive; Lipid droplet: 14.5; MrgX1 antagonist: -5.78*; RGS4 inh: inactive; MrgX1 allo act: inactive

Results for Cc1cc(C)cc(-n2c(C)cc(/C=N\NC(=O)COc3cccc4cccnc34)c2C)c1 ?
RGS4 pot: -8.68*; MrgX1 agonist: inactive; Lipid droplet: -12.8; MrgX1 antagonist: inactive; RGS4 inh: inactive; MrgX1 allo act: inactive

How did Cc1cccc(OCC(O)CN2CC3(C)CC2CC(C)(C)C3)c1 (configuration not stated) do in these assays?
RGS4 pot: inactive; MrgX1 agonist: inactive; Lipid droplet: -17.9; MrgX1 antagonist: inactive; RGS4 inh: inactive; MrgX1 allo act: inactive

How did Cc1cc(C(=O)CSc2nnc(-c3ccccc3F)o2)c(C)n1Cc1cccs1 do in these assays?
RGS4 pot: inactive; MrgX1 agonist: inactive; MrgX1 antagonist: -6.04*; RGS4 inh: inactive; MrgX1 allo act: inactive

What do the screens show for `c1ccc(N(c2ccccc2)c2nc(N3CCCC3)nc(-n3ccnc3)n2)cc1`?
RGS4 pot: inactive; MrgX1 agonist: inactive; MrgX1 antagonist: inactive; RGS4 inh: inactive; MrgX1 allo act: inactive
